Compounds with a hit are over-represented: about 3.3% of the library has one in this group of screens.
PRMT1 FP inh: PRMT1 (human) inhibition, primary screen. Q99873. recombinant PRMT1, activity-based probe fluorescence polarization. inhibition, % at 2.79 µM. hit rate 1.3% among 370,000. AID 652257;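 active = inhibition above about 21% made by adding two undisclosed values, limit read from the data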
SIAE inh: human SIAE inhibition, primary screen; SIAE FP-Rh probe binding, fluorescence polarization; inhibition, % at 9.66 µM; Q9HAT2; AID 1053197; hit rate 0.69% among 370,000;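 active = inhibition above a cutoff: mean of compounds within the control limits plus 3 SD of those, cut at about 17% in these data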;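 also: 0% = plate median of compound wells and 100% = probe without SIAE protein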
LEDGF integ inh: blocks HIV-1 LEDGF/p75-dependent DNA integration; TR-FRET IN-LEDGF/p75 DNA integration, Eu/Cy5; inhibition, % at 3.7 µM; hit rate 0.64% among 370,000;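 active = inhibition above the screen-wide mean plus 3 SD, cut at about 13% in these data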;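 also: signal is the Cy5 over europium emission ratio at 671 and 618 nm; 0% = plate median of compound wells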
TDP2 inh: blocks human TDP2 phosphodiesterase activity; AID 720702; inhibition, % at 12.8 µM; recombinant TDP2, T5PNP hydrolysis, p-nitrophenol absorbance 415 nm; O95551; hit rate 0.34% among 370,000;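 active = inhibition above the mean of all tested compounds plus 3 SD, set per campaign, cut at about 25% in these data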;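 also: 0% = DMSO with enzyme and 100% = buffer with substrate but no TDP2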
Target sequence (O95551 whole entry, looked up): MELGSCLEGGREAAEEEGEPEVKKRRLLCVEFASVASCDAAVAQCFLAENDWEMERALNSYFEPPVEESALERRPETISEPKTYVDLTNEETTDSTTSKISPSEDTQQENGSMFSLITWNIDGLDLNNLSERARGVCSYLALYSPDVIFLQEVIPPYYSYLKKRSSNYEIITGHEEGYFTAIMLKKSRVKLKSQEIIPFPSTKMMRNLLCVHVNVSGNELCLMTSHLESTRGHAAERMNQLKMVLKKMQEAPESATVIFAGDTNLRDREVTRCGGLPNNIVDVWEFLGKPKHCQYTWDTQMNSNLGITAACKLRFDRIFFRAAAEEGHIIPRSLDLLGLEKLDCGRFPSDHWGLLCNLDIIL
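Test system: human TDP2 enzyme; Input: 120 nM TDP2 per well; Buffer or medium: Mg2+-containing Tris-HCl buffer, pH 7.5; Reagent: 5 mM T5PNP; Dosing: 12.8 µM single point, 1% DMSO; Incubation: reaction 2 h, 37 °C; Detection: p-Nitrophenol epi absorbance; Read-out: % inhibition relative to enzyme-containing and enzyme-free wells; Replicates: single well per compound.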
UHRF1 binding: human UHRF1 methylated DNA binding inhibitors. UHRF1 binding to methylated oligo, TR-FRET. hit rate 0.75% among 370,000. Q96T88. inhibition, % at 4.4 µM. AID 687016; in the data active = inhibition above about 21%;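 also: UHRF1 SRA domain binding a hemimethylated CpG hairpin DNA probe; 0% = median of test compound wells and 100% = reference inhibitor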
MBD2 inh: blocks human MBD2 binding to methylated DNA. Q9UBB5. TR-FRET, MBD2 binding to methylated oligonucleotide. inhibition, % at 4.4 µM. hit rate 0.31% among 370,000; in the data active = inhibition above about 13%
UHRF1 DNA bind: counter-screen for MBD2 inhibitors: human UHRF1 methylated DNA binding inhibitors. inhibition, % at 4.4 µM. AID 720530. UHRF1 binding to methylated oligonucleotide, TR-FRET. hit rate 25% among 1,000. shares compounds with MBD2 inh; in the data active = inhibition above about 21%;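 also: UHRF1 SRA domain binding a labeled hemimethylated CpG hairpin DNA; 0% = vehicle only and 100% = reference inhibitor with vehicle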
MBD2 confirm: confirmation of human MBD2-DBD methylated oligonucleotide binding inhibitors. shares compounds with MBD2 inh. hit rate 26% among 1,000. TR-FRET MBD2-DBD binding to methylated oligonucleotide. inhibition, % at 4.4 µM
TDP2 inh conf: confirmation of human TDP2 inhibitors. shares compounds with TDP2 inh. recombinant human TDP2, absorbance read-out. inhibition, % at 12.8 µM. hit rate 22% among 1,100. AID 743263; in the data active = inhibition above about 25%;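 also: 0% = vehicle with enzyme and 100% = no enzyme buffer only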
IN multimer act: counter-screen for LEDGF/p75 integration inhibitors: HIV-1 integrase multimerization activators; shares compounds with LEDGF integ inh; TR-FRET HIV-1 integrase multimerization, biochemical; activation, % at 7.7 µM; hit rate 17% among 2,000; AID 1053131; in the data active = activation above about 8.9%
TR-FRET interf: counter-screen for LEDGF/p75 integration inhibitors: TR-FRET optical interference; shares compounds with LEDGF integ inh; TR-FRET optical interference counterscreen, HIV-1 IN multimerization; inhibition, % at 7.7 µM; 2,000 tested, under 10 active; AID 1053135;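 active = inhibition above the mean over all tested compounds plus 3 SD, which no compound reached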;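 also: 0% = integrase with antibodies and DMSO and 100% = antibodies without integrase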
LEDGF integ conf: confirmation of HIV-1 LEDGF/p75-dependent integration inhibitors | TR-FRET LEDGF/p75-dependent HIV-1 integration, biochemical | shares compounds with LEDGF integ inh | hit rate 36% among 2,000 | inhibition, % at 3.7 µM
* = called active by the depositor. Rule as the data show it, unless noted: active = inhibition above about 14%; inactive = the rest.

What do the screens show for `CCOC(=O)[C@@]12CCC3=C1N(CCC3)C(=O)[C@H](CC(=O)NCCc1ccccc1OC)C2`?
PRMT1 FP inh: 4; SIAE inh: 4; LEDGF integ inh: -6; TDP2 inh: 2; UHRF1 binding: 1; MBD2 inh: -4

How did CC(CO)NS(=O)(=O)c1cccc(Cl)c1F (stereo not drawn) do in these assays?
PRMT1 FP inh: 4; SIAE inh: 2; LEDGF integ inh: 1; TDP2 inh: 1; UHRF1 binding: -1; MBD2 inh: 1

How did Cc1ccc(-c2nc3ccc(C)cn3c2CC2CCCCC2)cc1 do in these assays?
PRMT1 FP inh: 10; SIAE inh: -2; LEDGF integ inh: 2; TDP2 inh: -12; UHRF1 binding: 22*; MBD2 inh: 13*; UHRF1 DNA bind: 7; MBD2 confirm: 2

Results for CCC(C)(C)NC(=O)Cn1c(=O)oc2cc(S(=O)(=O)N3CC(C)CC(C)C3)ccc21 (stereo not drawn) ?
PRMT1 FP inh: 0; SIAE inh: -1; LEDGF integ inh: -3; TDP2 inh: -9; UHRF1 binding: -1; MBD2 inh: -1

What do the screens show for `O=C(Nc1cccc(F)c1)O[C@@H]1CC[C@@]23CCCN2C(=O)CCC[C@H]3C1`?
PRMT1 FP inh: -4; SIAE inh: 0; LEDGF integ inh: 0; TDP2 inh: -6; UHRF1 binding: -4; MBD2 inh: -5

How did Cc1[nH]n(-c2ccccc2)c(=O)c1C(c1ccc(C(=O)O)cc1)c1c(C)[nH]n(-c2ccccc2)c1=O do in these assays?
PRMT1 FP inh: 1; SIAE inh: 3; LEDGF integ inh: 34*; TDP2 inh: 99*; UHRF1 binding: 20; MBD2 inh: 20*; UHRF1 DNA bind: 11; MBD2 confirm: 2; TDP2 inh conf: 25*; IN multimer act: 6; TR-FRET interf: -20; LEDGF integ conf: 14*

Results for CCC(C)NC(=O)CSc1nc2ccccc2c(=O)n1CCCN1CCCCC1 (stereo not drawn) ?
PRMT1 FP inh: 0; SIAE inh: 3; LEDGF integ inh: -2; TDP2 inh: -11; UHRF1 binding: 0; MBD2 inh: 14*; UHRF1 DNA bind: 2; MBD2 confirm: 3

How did O=C(O)c1cccc(-c2ccc(/C=c3/sc4nc5ccccc5n4c3=O)o2)c1 do in these assays?
PRMT1 FP inh: 24*; SIAE inh: -14; LEDGF integ inh: 46*; TDP2 inh: 9; UHRF1 binding: 81*; MBD2 inh: 34*; UHRF1 DNA bind: 54*; MBD2 confirm: 19*; IN multimer act: 11*; TR-FRET interf: -54; LEDGF integ conf: 20*
